OX1R antag-1: blocks the human orexin 1 receptor; O43613; CHO/OX1R cells, Fluo-8 calcium fluorescence, orexin A; inhibition, % at 5 µM; actives 0.43% (n = 330,000);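 active means inhibition above its plate's threshold, mean inhibition of all tested compounds on the plate plus 3 SD, cut at about 37% in these data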
Target sequence (O43613 whole entry, looked up): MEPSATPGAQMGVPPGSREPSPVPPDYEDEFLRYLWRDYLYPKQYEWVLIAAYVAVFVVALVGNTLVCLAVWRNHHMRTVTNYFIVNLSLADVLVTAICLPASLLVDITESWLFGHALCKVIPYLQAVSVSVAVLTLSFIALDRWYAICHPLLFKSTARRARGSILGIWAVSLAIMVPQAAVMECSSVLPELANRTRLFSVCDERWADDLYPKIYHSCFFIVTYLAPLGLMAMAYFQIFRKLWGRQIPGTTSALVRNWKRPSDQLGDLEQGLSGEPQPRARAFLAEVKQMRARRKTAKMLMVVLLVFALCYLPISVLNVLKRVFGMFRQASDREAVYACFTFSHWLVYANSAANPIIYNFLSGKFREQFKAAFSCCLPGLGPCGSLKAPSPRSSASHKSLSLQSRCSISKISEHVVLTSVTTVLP
CHO-K1 Ca antag: M1 antagonist counterscreen hit in parental CHO-K1 cells. ATP-induced calcium, Fluo-8 fluorescence. inhibition, % at 3 µM. actives 0.6% (n = 360,000). AID 602250;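 active means inhibition above a per-plate cutoff, the plate's mean sample inhibition plus 3 SD, cut at about 24% in these data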
M1 PAM parental: counter-screen for M1 PAMs: effect in parental CHO-K1 cells. ATP EC20, Fluo-8 calcium fluorescence; 0% at ATP EC20, 100% at ATP max. activation, % at 3 µM. actives 0.02% (n = 360,000). AID 602247;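 active means activation above the run cutoff, the mean activation of all test compounds plus 3 SD, cut at about 40% in these data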;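 further: peak over basal fluorescence ratio in a 140 s read after ATP addition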
OX1R antag-2: OX1R (human) antagonism | O43613 | OX1R-expressing cells, FRET antagonist read-out | inhibition, % at 6.6 µM | actives 1.8% (n = 330,000); in the data active means inhibition mostly above about 38%, no sharp cut-off; inactive means mostly below about 40%
M1 ag parental: nonselective activator or artifact in parental CHO-K1 cells. AID 602248. Fluo-8 calcium fluorescence; scaled to maximal ATP response, vehicle zero. activation, % at 3 µM. actives 0.48% (n = 360,000); in the data active means activation above about 15%;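 further: untransfected CHO-K1 host cells lacking M1 receptor as counterscreen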
CHO parental Ca: counter-screen: ATP calcium response change in parental CHO cells; parental CHO-K1, ATP-induced calcium, Fluo-8 fluorescence; inhibition, % at 5.6 µM; actives 0.63% (n = 330,000); AID 463079;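 active means inhibition above that plate's mean sample inhibition plus 3 SD, cut at about 26% in these data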
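Assay system: untransfected parental CHO cell line. Also added: ATP agonist challenge. Dosing: one dose, 5.6 µM nominal. Measured by: Fluo-8 fluorescence. Read-out: % inhibition. Benchmarks: ATP wells versus no-ATP DMSO wells. Repeats: no replicates.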
A number is an active result; – = inactive; · = not tested or not shown; ! = not confirmed by another sample. Sampled rows, rich in hits. Any-hit rate of the full collection: about 2.9%.

SMILES	OX1R antag-1	CHO-K1 Ca antag	M1 PAM parental	OX1R antag-2	M1 ag parental	CHO parental Ca
CCN(Cc1ccccc1)C(=O)C(C)OC(=O)c1cc(S(=O)(=O)Nc2c(C)n(C)n(-c3ccccc3)c2=O)ccc1C (stereo not drawn)	–	–	–	–	–	–
CCCc1cc(=O)[nH]c(SCC(=O)NCCC2=CCCCC2)n1	–	–	–	–	–	–
CSC1=NSC2=NC(=O)/C(=C\c3coc4ccccc4c3=O)C(=N)N12	–	–	–	–	19.8	–
Nc1nc(N)c(N=O)c(Nc2cccc(Cl)c2)n1	·	–	–	·	–	·
C=C(C)CN1CCN(c2ccc(N3C(=O)CCCC3=O)cc2[N+](=O)[O-])CC1	–	–	–	–	–	–
CN1CCN(C(c2ccc(Br)cc2)c2cc(Cl)c3cccnc3c2O)CC1 (stereo not drawn)	–	–	–	–	–	–
Cc1cc(S(=O)(=O)NCc2ccncc2)c(C)cc1Br	–	–	–	–	–	46
COc1ccc(OC)c(NC(=O)NNC(=O)COc2ccc(F)cc2F)c1	–	–	–	–	–	–
CCCCN(CCCC)Cc1cc(=O)oc2ccccc12	·	–	–	·	–	·
Cn1c(N)c(C(=O)COC(=O)Cc2ccc(F)cc2)c(=O)n(C)c1=O	·	–	–	·	–	·
COc1ccc(NC(=O)COC(=O)Cn2cnc3ccccc32)cc1	–	–	–	–	–	–
Cc1nn(-c2ccccc2)c(N)c1N=Nc1cccnc1	–	–	–	53.6	–	–
COc1ccccc1N1CCN(/N=C/C=C/c2ccccc2[N+](=O)[O-])CC1	–	–	–	–	–	–
CCC(C)Oc1ccc(/C=C/c2[nH]c(=O)[nH]c(=O)c2[N+](=O)[O-])cc1OC (stereo not drawn)	–	–	–	–	–	–
Cc1ccc(C)c(Sc2ccc(S(=O)(=O)Nc3ccc(C(=O)O)cc3)cc2)c1	–	–	–	–	–	–
O=c1[nH]c2ccccc2nc1-c1c[nH]c2ccccc12	–	–	–	61.8	–	–
CCOC(=O)c1ccc(N2CC(O)=C(c3nc4ccccc4c(=O)[nH]3)C2=N)cc1	–	24.1	–	–	–	–
Clc1ccc(Cc2ccccn2)cc1	·	–	–	·	–	·
Nc1cc(=O)[nH]n1C1CCN(c2ccccc2)CC1	–	26	–	–	–	–
Cc1cc(C(=O)N/N=C/c2cccc([N+](=O)[O-])c2O)n[nH]1	–	–	–	–	–	–
O=[N+]([O-])c1ccc(-c2ccc(/C=N/Nc3nc(NCc4ccccc4)nc(N4CCOCC4)n3)o2)cc1	–	24.1	–	–	18.0	–
O=C(c1cc2ccccc2[nH]1)N(Cc1cccnc1)CC1CCCN(C2CCCCC2)C1 (stereo not drawn)	–	–	–	–	–	–
CC(C)C[C@@H](CNC(=O)OC(C)(C)C)NC(=O)c1nc[nH]c1C(=O)N[C@@H](CC(C)C)C(=O)CNC[C@H](CC(C)C)NC(=O)c1nc[nH]c1C(=O)N[C@@H](Cc1c[nH]c2ccccc12)C(=O)OC(C)(C)C	–	–	–	–	–	–
Cc1c(Cl)cccc1NC(=O)[C@@H](NC(=O)c1ccccc1Cl)C(C)C	–	24	–	–	–	–
COc1ccc(CNc2ncnc3cc(Cl)ccc23)cc1OC	·	–	–	·	–	·
SMILES	OX1R antag-1	CHO-K1 Ca antag	M1 PAM parental	OX1R antag-2	M1 ag parental	CHO parental Ca
CC(=O)Nc1c(NC(C)C)c2ccccc2oc1=O	–	–	–	–	–	–
O=C(CNC(=O)Cc1ccccc1)N=Nc1c(O)[nH]c2ccccc12	–	–	–	44.8	–	–
CCCCCCCCCCCCCCCCn1cc[n+](C)c1	85	–	–	–	–	71
O=c1[nH]c(/C=C\c2cccnc2)c([N+](=O)[O-])c(=O)[nH]1	–	–	–	54	–	–
COC(=O)C1=C(N)N(c2ccccc2C(F)(F)F)C2=C(C(=O)CCC2)C1c1ccc2c(c1)OCO2 (stereo not drawn)	–	–	–	–	–	47.9
O=C(Nc1ccncc1)Nc1cccc(C(F)(F)F)c1	–	–	–	–	–	–
CCCc1cc(=O)oc2cc(OC(C)C(=O)NCC3CCC(C(=O)O)CC3)ccc12 (stereo not drawn)	–	27	–	–	–	–
O=C(Cn1cccc1C(=O)c1ccccc1)NCc1cccc(Cl)c1	–	–	–	–	–	–
CC(=O)c1ccc(NC(=O)COC(=O)CCC2CCCC2)cc1	–	–	–	–	–	–
O=c1ccc2c([nH]1)CCCCCCCCCC2	–	–	–	–	–	–
COc1ccc(OC)c2[nH]c(C(=O)N/N=C/c3ccccc3O)cc12	–	–	–	–	–	–
CC(=O)c1ccc(N2CCN(S(=O)(=O)c3cccc4nsnc34)CC2)cc1	–	24	–	–	–	–
O=C(NCc1ccco1)c1cc([N+](=O)[O-])ccc1Cl	–	–	–	–	–	–
C=CS(=O)(=O)N(Cc1ccccc1Br)[C@H](CO)Cc1ccccc1	·	–	–	·	–	·
COc1ccc(N2C(=O)c3cccc4cccc(c34)C2=O)cc1	–	–	–	–	–	–
O=C(Cn1nnc(-c2ccccc2NC(=O)c2ccccc2F)n1)NC1CCCC1	–	–	–	–	–	32
NC(=O)c1ccc(NC(=O)COC(=O)c2ccc3c(c2)OCCO3)cc1	–	–	–	–	20.1	–
O=C(COC(=O)c1ccc([N+](=O)[O-])s1)Nc1ccccc1	–	–	–	72	–	–
CCN1CCN(C2=CC3=CC(=C(C#N)C#N)CCC3CC2)CC1 (stereo not drawn)	·	78	–	·	366	·
Cc1nn2c(-c3ccccc3)nnc2c2ccccc12	–	–	–	64.1	–	–
CC(=O)c1cccc(NC(=O)NNC(=O)CCC(=O)Nc2ccc(C)c(C)c2)c1	–	–	–	–	–	–
CCN(CC)c1ccc2cc(C(=O)c3cccs3)c(=O)oc2c1	·	39.9	–	·	73.8	·
CN(C)C=NC(=O)c1cn(-c2ccc(F)cc2)c(=O)c2ccccc12	–	–	–	–	–	–
Cc1ccc(/C=C/C(=O)Nc2sc3c(c2C#N)CCCC3)o1	–	38	–	–	–	–
CCOC(=O)CC(=O)CSc1ncnc2c1nnn2-c1ccc(OC)cc1	–	–	–	–	–	–
CC1(c2ccc(OC(F)F)cc2)NC(=O)N(CC(=O)Nc2cccnc2Cl)C1=O (stereo not drawn)	–	–	–	–	33	–
Cc1cccc(OCC(=O)Oc2ccc(Cl)cc2)c1	–	–	–	–	–	–
CC(=O)c1cccc(NC(=O)C2CCCN2S(=O)(=O)c2cccc3cccnc23)c1 (stereo not drawn)	–	–	–	67	–	–
CCC(=O)Nc1cccc(C(=O)c2ccc(C)c(C)c2)c1	–	–	–	–	–	–

Screens from PubChem.
